Screening results as filed in PubChem.
hK5 inh: kallikrein 5 (human) inhibition; Q9Y337; recombinant hK5, fluorogenic AMC substrate cleavage; inhibition, % at 5 µM; 210,000 compounds, 0.59% hits;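 active means inhibition of 40% or more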;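 further: 0% = enzyme controls without compound and 100% = no-enzyme blanks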
AHR act: activators of human aryl hydrocarbon receptor | activation, % at 5 µM | P35869 | 320,000 compounds, 2.5% hits | AHR-responsive luciferase reporter cells, luminescence | AID 2796; in the data active means activation above about 47%;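 further: 0% = vehicle wells and 100% = reference agonist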
thrombin 1536: blocks human thrombin protease activity. P00734. alpha-thrombin, Boc-VPR-AMC fluorogenic substrate cleavage. inhibition, % at 5 µM. 220,000 compounds, 0.26% hits. AID 1046;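 active means inhibition at or above 40%; inactive means inhibition below 40%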;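 further: 0% = enzyme with no compound and 100% = wells without enzyme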
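System – human alpha-thrombin protein · Reagent – Boc-VPR-AMC substrate, 15 µM final · Compound – 5 µM single dose in 0.2% DMSO · Schedule – reaction at room temperature · Technique – AMC fluorescence at 355 nm excitation and 460 nm emission · Read-out basis – % inhibition relative to enzyme controls and enzyme-free blanks · Control set – no-compound enzyme wells and no-enzyme blanks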
FXIIa inh 1536: inhibitors of human coagulation factor XIIa; 220,000 compounds, 0.3% hits; inhibition, % at 5 µM; purified FXIIa, Boc-QGR-AMC fluorogenic substrate, 2 h; P00748; in the data active means inhibition above about 40%;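 further: 0% = enzyme with no compound and 100% = blank without enzyme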
FXIa inh 1536: inhibitors of human coagulation factor XIa. purified FXIa, Boc-Glu-Ala-Arg-AMC fluorogenic substrate. inhibition, % at 5 µM. 220,000 compounds, 0.14% hits. AID 798;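 active means inhibition of at least 40%; inactive means inhibition below 40%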;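 further: fluorescence of freed AMC excited at 355 nm; 0% = enzyme without compound and 100% = no enzyme blank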
Target sequence (P03951 19-387 limits assumed): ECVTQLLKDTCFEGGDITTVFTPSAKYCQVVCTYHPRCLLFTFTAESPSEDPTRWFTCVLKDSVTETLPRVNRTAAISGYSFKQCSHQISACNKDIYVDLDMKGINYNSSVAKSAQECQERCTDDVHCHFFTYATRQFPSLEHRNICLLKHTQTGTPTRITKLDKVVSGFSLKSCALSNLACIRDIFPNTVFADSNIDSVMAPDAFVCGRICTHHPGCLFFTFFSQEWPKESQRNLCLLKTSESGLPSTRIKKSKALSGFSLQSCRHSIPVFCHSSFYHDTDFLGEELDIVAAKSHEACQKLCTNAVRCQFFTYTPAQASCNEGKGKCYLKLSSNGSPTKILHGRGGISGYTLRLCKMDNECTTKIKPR
Target sequence (P03951 388-625 limits assumed): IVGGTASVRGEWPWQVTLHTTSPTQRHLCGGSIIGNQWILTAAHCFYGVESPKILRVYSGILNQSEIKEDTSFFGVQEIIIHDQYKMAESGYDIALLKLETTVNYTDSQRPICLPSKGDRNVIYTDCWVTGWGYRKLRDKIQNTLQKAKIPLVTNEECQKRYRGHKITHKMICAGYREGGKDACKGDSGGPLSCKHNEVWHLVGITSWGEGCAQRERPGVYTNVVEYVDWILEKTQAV
STAT3 act-1: activators of IL-6 induced STAT3 signaling; activation (% of control), % at 5.6 µM; 190,000 compounds, 0.91% hits; U3A cells, IL-6 STAT3-luciferase reporter, luminescence; 100% = signal with IL-6 EC80 alone;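 active means activation above the screen-wide mean of compound activation plus 3 SD, cut at about 130% in these data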;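 further: 0% = background luminescence of wells with medium and substrate only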
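Material: human STAT1-deficient U3A cells with stable STAT3-luciferase reporter / Probe or stimulus: IL-6 stimulus at 33 ng/mL final / Schedule: 1 h compound pre-exposure, 6 h IL-6 stimulation, 37 °C / Technique: luminescence / Read-out basis: percent of IL-6-only median luminescence / Control set: IL-6-only high control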
STAT3 act-2: confirmation of STAT3 signaling activators; shares compounds with STAT3 act-1; 1,200 compounds, 64% hits; potentiation (% of control), % at 5.7 µM; U3A STAT3-luciferase reporter, IL-6 potentiation, luminescence; U3A cells lack STAT1; 100 means same as IL-6 alone;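 active means percent activation of the STAT3 luciferase reporter above a set limit taken from the earlier primary screen, cut at about 130% in these data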;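 further: 0% = background signal of medium plus substrate and 100% = median of IL-6 with DMSO wells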
NFkB act STAT3ct: NF-kappaB activation in STAT3 activator counter-screen | shares compounds with STAT3 act-1 | human cells, NF-kappaB reporter activation | activation (% of control), % at 5.7 µM | 1,200 compounds, 11% hits | AID 1309; in the data active means activation above about 120%;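 further: reporter induced by TNF-alpha stimulation; 100% = median of stimulated DMSO wells and 0% = no signal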
STAT1 act: activates STAT1, counter-screen to STAT3 activators | NIH 3T3 STAT1-luciferase reporter, IFN-gamma, luminescence | activation (% of control), % at 5.7 µM | 1,200 compounds, 13% hits | AID 1318 | shares compounds with STAT3 act-1;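 active means activation above the solvent-only control well mean plus 3 SD, set per screening run, cut at about 120% in these data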;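 further: 100% = IFN-gamma with DMSO median signal so 100% means no change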
Numbers without * were called inactive. Compounds with a hit are over-represented: about 3.5% of the library has one in this group of screens.

c1ccc(-c2nc(NCCCN3CCOCC3)c3ccccc3n2)cc1 was read as hK5 inh 4, AHR act 14, thrombin 1536 1, FXIIa inh 1536 3, FXIa inh 1536 -3 and STAT3 act-1 103.
Screening COC(=O)c1c(NC(=O)CN2CCN(C(=O)c3ccco3)CC2)c2cc(C)ccc2n1C returned hK5 inh -21, AHR act 28, thrombin 1536 7, FXIIa inh 1536 10, FXIa inh 1536 4, STAT3 act-1 139*, STAT3 act-2 141*, NFkB act STAT3ct 99 and STAT1 act 97.
Screening C=CCN1C(=O)c2ccccc2C1(O)Cc1ccccc1 (stereo unspecified) returned AHR act 1.
CSc1cccc(NC(=O)C2CCCN(S(=O)(=O)c3cccs3)C2)c1 (stereo unspecified) was read as AHR act 2.
For Cc1cc(NC(=O)c2cc(-c3cccc(OCC(C)C)c3)nc3ccccc23)no1 the results were AHR act 14.
O=c1c2ccccc2nc(/C=C/c2c[nH]c3ccccc23)n1CCO was read as hK5 inh 8, AHR act 24, thrombin 1536 -4, FXIIa inh 1536 13, FXIa inh 1536 7, STAT3 act-1 136*, STAT3 act-2 136*, NFkB act STAT3ct 117 and STAT1 act 126*.
`CSc1nsc(SCC(=O)NC2CCCCC2)n1` gave hK5 inh -9, AHR act 28, thrombin 1536 6, FXIIa inh 1536 2, FXIa inh 1536 2, STAT3 act-1 137*, STAT3 act-2 128, NFkB act STAT3ct 110 and STAT1 act 114.
`O=C(CCCn1cnc([N+](=O)[O-])n1)Nc1cccc2ccccc12` gave hK5 inh -7, AHR act 15, thrombin 1536 -2, FXIIa inh 1536 -7, FXIa inh 1536 0, STAT3 act-1 138*, STAT3 act-2 128, NFkB act STAT3ct 102 and STAT1 act 106.
For c1ccc2cc(-c3cc4ccccn4c3)ccc2c1 the results were hK5 inh -10, AHR act 15, thrombin 1536 5, FXIIa inh 1536 20, FXIa inh 1536 8, STAT3 act-1 177*, STAT3 act-2 94, NFkB act STAT3ct 102 and STAT1 act 103.
Screening CCOC(=O)CC(C#N)c1cn(C)c2ccccc12 (stereo unspecified) returned hK5 inh 0, AHR act 17, thrombin 1536 -7, FXIIa inh 1536 3, FXIa inh 1536 0, STAT3 act-1 145*, STAT3 act-2 130, NFkB act STAT3ct 104 and STAT1 act 95.
Screening Cc1nnc(NC(=O)CSc2nnnn2Cc2ccccc2)s1 returned hK5 inh -16, AHR act 6, thrombin 1536 4, FXIIa inh 1536 5, FXIa inh 1536 5 and STAT3 act-1 102.
CCn1c(=O)c(C(=O)Nc2ccccc2C)c(O)c2ccccc21 was read as hK5 inh 0, AHR act 13, thrombin 1536 1, FXIIa inh 1536 17, FXIa inh 1536 8, STAT3 act-1 140*, STAT3 act-2 141*, NFkB act STAT3ct 111 and STAT1 act 115.
Screening Cn1c(=O)c2c(c3ccccc31)OC(=O)CC2c1cccnc1 (stereo unspecified) returned hK5 inh -10, thrombin 1536 1, FXIIa inh 1536 8, FXIa inh 1536 4, STAT3 act-1 137*, STAT3 act-2 98, NFkB act STAT3ct 102 and STAT1 act 100.
For COC(=O)c1cc(Br)c(=O)n(Cc2ccc3c(c2)OCO3)c1 the results were hK5 inh 0, AHR act 0, thrombin 1536 -1, FXIIa inh 1536 17, FXIa inh 1536 4 and STAT3 act-1 106.
Screening Cc1cccc(CNc2ccc(C(CC(N)=O)NC(=O)c3cccc(Br)c3)cc2[N+](=O)[O-])c1 (stereo unspecified) returned hK5 inh 5, AHR act 1, thrombin 1536 5, FXIIa inh 1536 12 and FXIa inh 1536 4.
For COc1ccc(N=Cc2sc3ccccc3c2Cl)cc1 the results were hK5 inh -16, AHR act 12, thrombin 1536 28, FXIIa inh 1536 1, FXIa inh 1536 -12, STAT3 act-1 137*, STAT3 act-2 110, NFkB act STAT3ct 115 and STAT1 act 132*.
For O=C(Oc1cncc(Cl)c1)c1sccc1Cl the results were AHR act 2.
For Oc1ccccc1-c1cc(-c2cccc(F)c2)n[nH]1 the results were hK5 inh -16, AHR act 72*, thrombin 1536 4, FXIIa inh 1536 17, FXIa inh 1536 3, STAT3 act-1 145*, STAT3 act-2 155*, NFkB act STAT3ct 140* and STAT1 act 111.
`Cc1cccc(NCC(=O)N/N=C/c2cccc(Br)c2)c1` gave hK5 inh 0, AHR act 14, thrombin 1536 -9, FXIIa inh 1536 3, FXIa inh 1536 -4 and STAT3 act-1 88.
`N#Cc1cn(CC(=O)O)c2ccccc12` gave hK5 inh -8, AHR act 28, thrombin 1536 0, FXIIa inh 1536 12, FXIa inh 1536 4, STAT3 act-1 140*, STAT3 act-2 140*, NFkB act STAT3ct 102 and STAT1 act 92.
Screening Cc1[nH]n(-c2ccccc2)c(=O)c1N=Nc1ccccc1 returned hK5 inh 1, AHR act 24, FXIIa inh 1536 7, FXIa inh 1536 8, STAT3 act-1 148*, STAT3 act-2 176*, NFkB act STAT3ct 130* and STAT1 act 174*.
N#CC1(NC(=O)CSc2nnc(-c3ccccc3F)o2)CCCCC1 was read as AHR act -2.
